ChEMBL document CHEMBL1131244, “New alkenyldiarylmethanes with enhanced potencies as anti-HIV agents which act as non-nucleoside reverse transcriptase inhibitors” (J Med Chem, 1998)

Columns and labels:
CEM-SS [1] = test: The compound is evaluated for the therapeutic index, which is the CC50 divided by the EC50.; assay type: functional
Outline: (§1)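 XTT cytoprotection assay in CEM-SS cells infected with HIV-1 RF, with uninfected cultures for cytotoxicity, in presence of fetal calf serum. Data as percent of uninfected drug-free control. EC50 is 50% protection from cytopathicity; CC50 is 50% cell death in uninfected cells; TI = CC50/EC50. Triplicates on each of two sister plates, plate EC50s averaged. Confirmed by supernatant RT and p24.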

[2] = molecular target: Human immunodeficiency virus type 1 reverse transcriptase (Human immunodeficiency virus 1, UniProt Q72547); test: Inhibitory activity against human immunodeficiency virus (HIV) - 1 reverse transcriptase with rCdG as the template primer
Outline: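 Reactions stopped with ice-cold 10% trichloroacetate, filtered through GF/C membrane, washed with ethanol, radiolabel counted by Cerenkov counting. AZTTP and nevirapine as positive controls; IC50 reported.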

CEM-SS [3] = test: Inhibitory concentration for cytopathicity of HIV-1 in CEM-SS cells; assay type: functional, cell-based; conditions: Homo sapiens; outline: as §1
CCRF-CEM = test: The compound is evaluated for the cytotoxic concentration for the mock-infected CEM cells; assay type: functional; conditions: Homo sapiens; outline: as §1
CEM-SS [4] = test: Inhibitory concentration for cytopathicity of HIV-1 RF in CEM-SS cells; NA means there was no observed inhibition of HIV-1 cytopathicity up to the cytotoxic concentration in uninfected cells.; assay type: functional, cell-based; outline: as §1

## COC(=O)c1cc(C(=CCCN=[N+]=[N-])c2cc(Br)c(OC)c(C(=O)OC)c2)cc(Br)c1OC
CEM-SS [1]
  TI: >278
[2]
  IC50: 94 µM
CEM-SS [3]
  EC50: 1.1 µM
CCRF-CEM
  CC50: > 316 µM

## COc1c(Cl)cc(C(=CCCCC(=O)O)c2cc(Cl)c(OC)c(C(=O)O)c2)cc1C(=O)O
CEM-SS [1]
  TI: 1.7
[2]
  IC50: > 100 µM
CEM-SS [3]
  EC50: 180 µM
CCRF-CEM
  CC50: > 316 µM

## COC(=O)c1cc(C(=CC(=O)OC(C)(C)C)c2cc(Cl)c(OC)c(C(=O)OC)c2)cc(Cl)c1OC
CEM-SS [4]
  EC50: Not Active
[2]
  IC50: > 100 µM
CCRF-CEM
  CC50: > 100 µM

## CC1(C)OC(=O)c2cc(C(=CCCO)c3cc(Cl)c4c(c3)C(=O)OC(C)(C)O4)cc(Cl)c2O1
CEM-SS [4]
  EC50: Not Active
[2]
  IC50: > 100 µM
CCRF-CEM
  CC50: 18.8 µM

## CCCCCC=C(c1ccc(OC)c(C(=O)OC)c1)c1ccc(OC)c(C(=O)OC)c1
CEM-SS [4]
  EC50: Not Active
[2]
  IC50: 3.2 µM
CCRF-CEM
  CC50: 14 µM

## COC(=O)c1cc(C(=CCCCC(=O)O)c2cc(Cl)c(OC)c(C(=O)OC)c2)cc(Cl)c1OC
CEM-SS [4]
  EC50: Not Active
[2]
  IC50: > 100 µM
CCRF-CEM
  CC50: 100 µM
